The source of these data is publication PMC12278411 (Acta Pharmaceutica Sinica. B, 2025).

One data set addresses RIPK2 (h) (Homo sapiens, UniProt O43353). The experiment in a line: RIPK2 kinase assay. The format is biochemical.
A further data set has as its target T1, RIPK1 (Homo sapiens, UniProt Q13546).
T1 sequence (Q13546 1-671): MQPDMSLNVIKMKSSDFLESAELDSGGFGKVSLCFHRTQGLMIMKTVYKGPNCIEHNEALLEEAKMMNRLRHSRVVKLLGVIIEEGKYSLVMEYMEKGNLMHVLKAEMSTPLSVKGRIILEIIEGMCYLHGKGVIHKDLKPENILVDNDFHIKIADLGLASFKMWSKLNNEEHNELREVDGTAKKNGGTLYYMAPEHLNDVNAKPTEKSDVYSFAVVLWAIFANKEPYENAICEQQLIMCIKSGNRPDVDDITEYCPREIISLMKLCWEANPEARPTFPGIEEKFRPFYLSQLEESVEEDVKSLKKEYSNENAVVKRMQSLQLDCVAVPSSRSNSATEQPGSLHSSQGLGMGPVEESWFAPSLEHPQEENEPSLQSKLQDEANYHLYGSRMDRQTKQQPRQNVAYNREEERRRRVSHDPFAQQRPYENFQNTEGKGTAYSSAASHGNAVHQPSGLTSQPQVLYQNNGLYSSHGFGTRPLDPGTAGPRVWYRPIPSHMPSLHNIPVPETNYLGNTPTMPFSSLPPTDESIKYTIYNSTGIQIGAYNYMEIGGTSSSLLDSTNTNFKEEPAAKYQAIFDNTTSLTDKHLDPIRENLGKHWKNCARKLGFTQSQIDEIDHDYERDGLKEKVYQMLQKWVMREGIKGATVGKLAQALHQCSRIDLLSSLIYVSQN
The experiment in a line: RIPK1 kinase assay. It counts as biochemical.

Data set [1] can be described thus: Plasma exposure test, oral 10 mg/kg. The format is in vivo. The note with it: 10 mg/kg p.o., BALB/c mice. A digest of the protocol: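 Test compound in saline with 2.5% DMSO, given orally at 10 mg/kg to BALB/c mice (20–22 g), n = 3. Blood drawn at 0.5, 2 and 6 h after dosing, centrifuged to obtain plasma. Proteins precipitated with acetonitrile containing SAHA internal standard, centrifuged again; supernatant concentrations quantified by LC–MS/MS.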

Data set [2] is described as follows: Pharmacokinetic study in mice, i.v. and p.o. It counts as in vivo. The following applies: BALB/c, mouse, plasma, 10 mg/kg.
The subject of data set [3] is APAP-induced ALI (650 mg/kg APAP). The data set can be described thus: Survival period in APAP-induced acute liver injury. It counts as in vivo, C57BL/6 mice. The note with it: APAP 650 mg/kg, 96 h observation. Put shortly:
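Male C57BL/6 mice (24–25 g), fasted 16 h with free water, randomised 10 per group. APAP 650 mg/kg i.p., immediately followed by oral test compound (5, 10 or 20 mg/kg; reference groups NAC 30 mg/kg or a RIPK2 inhibitor 10 mg/kg). A second dose was given 12 h after induction. Saline controls included. Survival followed over 96 h.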

The nature of data set [4]: Metabolic stability assay in human liver microsome. The format is in vitro ADME. Background: Microsomes from liver hold many membrane-bound enzymes, among them those of drug oxidation.

Molecules are shown by their SMILES.

RIPK2 (h), sequence (O43353 whole entry): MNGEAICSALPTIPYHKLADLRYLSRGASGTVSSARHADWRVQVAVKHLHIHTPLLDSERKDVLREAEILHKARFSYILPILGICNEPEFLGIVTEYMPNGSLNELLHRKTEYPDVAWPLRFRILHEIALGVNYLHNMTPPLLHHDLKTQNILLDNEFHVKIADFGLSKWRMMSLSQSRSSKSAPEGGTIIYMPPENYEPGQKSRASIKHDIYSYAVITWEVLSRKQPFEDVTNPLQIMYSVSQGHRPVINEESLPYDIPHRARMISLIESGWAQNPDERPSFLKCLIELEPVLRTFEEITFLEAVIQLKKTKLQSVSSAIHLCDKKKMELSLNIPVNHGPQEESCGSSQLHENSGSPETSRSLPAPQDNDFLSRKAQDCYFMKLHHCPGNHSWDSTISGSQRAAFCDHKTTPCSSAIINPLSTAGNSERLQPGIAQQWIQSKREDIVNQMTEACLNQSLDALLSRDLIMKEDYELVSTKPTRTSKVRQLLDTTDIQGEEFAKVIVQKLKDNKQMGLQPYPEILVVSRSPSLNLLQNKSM

What is called IC50 is the concentration that inhibits the measured activity by half. A higher IC50 goes with a need for much substance. One may read the AUC(0-t) as exposure summed from dosing to a finite time, without extrapolation to infinity. A low value points to less exposure. As usually defined, the Cmax is the highest concentration seen after dosing. By half-life is commonly meant the time in which the quantity being followed falls by half. As a reminder, the bioavailability is the share of a dose that reaches the circulation, judged against a reference dose that is usually intravenous. A lower bioavailability goes with little systemic uptake. On to `CC(C)(C)S(=O)(=O)c1cc2c(Nc3ccc4scnc4c3)ncnc2cc1OCCOP(=O)(O)O` [GSK2983559, 2-((4-(benzo[d]thiazol-5-ylamino)-6-(tert-butylsulfonyl)quinazolin-7-yl)oxy)ethyl dihydrogen phosphate], for which half-maximal inhibition against RIPK2 (h) (IC50) was put at 7 nM. At RIPK1, this molecule came in with an IC50 of more than 30 µM. For the same molecule, in data set [1] (0.5 h), the “Plasma concentration 0.5 h” value is 1154 ± 125 ng/mL. The “Plasma concentration 2 h” value in data set [1] (2 h) is 145 ± 42 ng/mL. Further, the “Plasma concentration 6 h” value in data set [1] (6 h) came out at 21 ± 11 ng/mL. Also, in data set [2] (iv), the AUC(0-t) was found to be 3780 ± 255 ng·h/mL, the peak level (Cmax) was 5680 ± 521 ng/mL, the Vd is 9.46 ± 4.13 L/kg and the clearance was 44.3 mL/min/kg. Further, in data set [2] (iv), the half-life was 145 ± 51.6 min. For the same molecule, in data set [2] (po), the AUC(0-t) was 3120 ± 1060 ng·h/mL, the Cmax was 2620 ± 413 ng/mL, the bioavailability is 82.7% and the half-life was 164 ± 15 min. In data set [3], the survival of mice entry is given as “significantly prolong the survival”.

Take `CC(=O)N[C@@H](CS)C(=O)O` [NAC, N-acetylcysteine]: the survival of mice entry in data set [3] is reported as “only deferred the time of mortality”.

Molecule `Fc1cc2scnc2cc1Nc1ncnc2sc(C3=CCNCC3)cc12` [RP1, N-(6-fluorobenzo[d]thiazol-5-yl)-6-(1,2,3,6-tetrahydropyridin-4-yl)thieno[2,3-d]pyrimidin-4-amine] registered an IC50 at RIPK2 (h) of 9 nM. In addition, at RIPK1 (active RIPK1 activity relative to control, 1 μmol/L), the “RIPK1 Percentage%@1 μmol/L” value is 99 ± 2%. This molecule came in with a CL in data set [4] (human liver microsomes, 1 μmol/L) of less than 12 mL/min/g·protein. Further, the half-life at 1 μmol/L in data set [4] (human, pooled liver microsomes) is more than 120 min.
